Laboratory results from PubChem BioAssay.
The source made the active and inactive calls.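 The calls were made as follows, unless noted: active = viability at or under a set limit in both replicates, limit being median viability minus 3 SD (cut at about 48% in these data, passing the limit was not always enough); inconclusive = at or under the limit in just one replicate; inactive = at or above the limit in both replicates.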

Tests used:
[1] = reducers of endogenous Her2 protein level, primary screen, SKBR3 breast tumor cells, AlphaScreen, ATP viability (AID 461;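 active = Her2 level under about 52% in both replicate screens, with viability over 70% of control, limit read from the data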;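 as to Her2 level: lower value means less Her2 protein in the cells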;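 as to viability: percent of carrier control wells set as 100% viability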); conditions: 18-24 h, measured here: SKBR3 viability, ATP luminescence, at 10 µM
[2] = molecular target: Receptor tyrosine-protein kinase erbB-2 (Homo sapiens) (UniProt P04626); experiment: as above; conditions: 18-24 h, at 10 µM, stronger effect = lower value
[3] = SK-BR-3 cell growth inhibitors, pilot screen, 24 h, human (AID 572;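 active = viability at or below 10% of carrier control in both of two separate runs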;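 also: compound exposure lasted between 18 and 24 h rather than exactly 24 h; 100% = carrier-treated control wells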); conditions: SK-BR-3 viability, CellTiter-Glo luminescence, at 10 µM, stronger effect = lower value
[4] = HUVEC growth inhibition – cell-based, human, primary screen (AID 575;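 active = viability at or below 30% in both replicate assays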;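 also: 100% = median of untreated cell wells with 0.1% DMSO on each plate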); conditions: HUVEC proliferation, CellTiter-Glo luminescence, 72 h; at 10 µM; stronger effect = lower value
Method in brief: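 Assay system: Primary human umbilical vein endothelial cells | Quantity: 1250 cells per well | Medium: Supplemented EBM, 2% fetal bovine serum | Detection: CellTiter-Glo luminescence measuring cellular ATP | Read-out: % viability vs DMSO wells | Plate: Collagen-coated 384-well format | Times: 72 h exposure, 37 °C, 5% CO2, 30 min RT equilibration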

[5] = growth inhibitors of H69AR lung tumor, primary screen, human, duplicate replicates (AID 580); conditions: H69AR lung tumor cells viability, ATP luminescence, 72 h; at 10 µM; stronger effect = lower value;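 also: 100% = mean luminescence of untreated wells and 0% = no signal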
[6] = reversal of MRP1-mediated doxorubicin resistance, pilot screen, H69AR cells, doxorubicin co-treatment (AID 601;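 active = viability loss from added drug above about 55%, and viability with drug at most 40%, in both replicates, limit read from the data, passing the limit was not always enough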); conditions: CellTiter-Glo, 72 h, at 10 µM; for differential viability (reversal): stronger effect = higher value
[7] = 384-well plate pilot, post-Golgi transport modulator project, inhibition of yeast transport mutant growth (AID 636; in the data active = inhibition above about 31%); conditions: absorbance 615 nm, about 18 h, stronger effect = higher value
[8] = growth suppression of yeast trafficking mutant, preliminary HTS, modulators of trafficking downstream of Golgi apparatus project, 1536-format plate, OD 615 nm (AID 637; in the data active = inhibition above about 30%); conditions: yeast transport mutant growth, absorbance 615 nm, 18 h; stronger effect = higher value
[9] = H69AR cells + 2 uM doxorubicin, measured here: viability with 2 uM doxorubicin, stronger effect = lower value
[10] = H69AR cells, compound alone cytotoxicity

Sequence of Receptor tyrosine-protein kinase erbB-2 (Homo sapiens) (P04626 whole entry, looked up): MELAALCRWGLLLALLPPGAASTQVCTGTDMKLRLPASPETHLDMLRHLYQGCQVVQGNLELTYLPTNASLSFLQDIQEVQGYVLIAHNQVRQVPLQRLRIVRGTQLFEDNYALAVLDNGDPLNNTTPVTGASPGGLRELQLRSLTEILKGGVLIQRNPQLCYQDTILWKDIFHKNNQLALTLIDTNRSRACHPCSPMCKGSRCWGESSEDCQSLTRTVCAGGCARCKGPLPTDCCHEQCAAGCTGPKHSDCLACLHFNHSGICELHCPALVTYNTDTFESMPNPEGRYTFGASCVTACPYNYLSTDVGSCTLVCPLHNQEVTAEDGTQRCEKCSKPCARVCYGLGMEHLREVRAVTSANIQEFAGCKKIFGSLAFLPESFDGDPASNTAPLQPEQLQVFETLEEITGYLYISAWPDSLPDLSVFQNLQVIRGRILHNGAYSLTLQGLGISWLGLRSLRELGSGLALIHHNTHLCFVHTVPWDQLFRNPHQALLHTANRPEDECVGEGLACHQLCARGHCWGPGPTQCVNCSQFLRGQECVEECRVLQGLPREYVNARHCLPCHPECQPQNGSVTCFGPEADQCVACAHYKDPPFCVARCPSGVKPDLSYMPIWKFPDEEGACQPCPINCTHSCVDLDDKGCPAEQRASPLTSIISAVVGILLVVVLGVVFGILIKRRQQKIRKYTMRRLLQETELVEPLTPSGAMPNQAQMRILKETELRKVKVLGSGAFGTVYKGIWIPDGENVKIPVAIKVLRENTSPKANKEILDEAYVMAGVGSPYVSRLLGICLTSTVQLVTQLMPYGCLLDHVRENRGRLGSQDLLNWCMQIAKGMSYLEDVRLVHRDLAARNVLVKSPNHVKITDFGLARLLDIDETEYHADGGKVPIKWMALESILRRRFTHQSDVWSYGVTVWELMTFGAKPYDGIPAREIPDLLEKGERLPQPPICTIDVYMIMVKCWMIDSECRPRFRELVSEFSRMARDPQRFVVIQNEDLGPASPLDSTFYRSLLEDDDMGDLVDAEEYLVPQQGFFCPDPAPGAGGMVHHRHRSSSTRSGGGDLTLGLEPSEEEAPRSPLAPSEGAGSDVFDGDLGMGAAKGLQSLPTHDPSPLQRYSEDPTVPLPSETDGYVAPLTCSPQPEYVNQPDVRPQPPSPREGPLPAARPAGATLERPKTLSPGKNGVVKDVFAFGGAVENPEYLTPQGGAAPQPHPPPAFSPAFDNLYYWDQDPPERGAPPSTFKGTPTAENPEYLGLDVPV

| SMILES | viability [1] | Her2 level [2] | viability [3] | viability [4] | viability [5] | differential viability (reversal) ([6]; H69AR cells + 2 uM doxorubicin) | viability [6, 9] | viability [6, 10] | inhibition [7] | inhibition [8] |
| --- | --- | --- | --- | --- | --- | --- | --- | --- | --- | --- |
| O=C(OCC#CCSc1nnc(-c2ccccc2)o1)c1cccs1 | 130% | 92% (inactive) | 130% (inactive) | 98.3% (inactive) | 94.9% (inactive) | 12.1% (inactive) | 82.8% | 94.9% | -6.13% (inactive) | -4.92% (inactive) |
| O=C(Nc1cccnc1)c1ccc2c(c1)C(=O)N(Cc1cccnc1)C2=O | 96.5% | 99.5% (inactive) | 96.5% (inactive) | 103% (inactive) | 102% (inactive) | 7.77% (inactive) | 94.7% | 102% | -2.93% (inactive) | -1.64% (inactive) |
| Cc1csc(NC(=O)c2ccco2)n1 | 102% | 83.5% (inactive) | 102% (inactive) | 82.9% (inactive) | 83.3% (inactive) | 1.88% (inactive) | 81.4% | 83.3% | -3.46% (inactive) | -5.5% (inactive) |
| Cc1nn(-c2ccccc2)c(C)c1C(=O)OCC(=O)c1c(N)n(CC(C)C)c(=O)n(C)c1=O | 104% | 74% (inactive) | 104% (inactive) | 64.3% (inactive) | 77.8% (inactive) | -24.7% (inactive) | 102% | 77.8% | -8.4% (inactive) | 4.75% (inactive) |
| CCOCCCNCC(=O)N1CCN(S(=O)(=O)c2ccc(C)cc2)CC1 | 90% | 99.5% (inactive) | 90% (inactive) | 96.2% (inactive) | 101% (inactive) | 12% (inactive) | 89.4% | 101% | -6.18% (inactive) | -1.45% (inactive) |
| CCOc1ccc(-n2c(=O)cc(N3CCN(c4ccccc4)CC3)[nH]c2=O)cc1 | 94% | 84% (inactive) | 94% (inactive) | 96.1% (inactive) | 103% (inactive) | 7.43% (inactive) | 95.6% | 103% | -6.13% (inactive) | 6.07% (inactive) |
| CN1CCN(/C=N/c2sc3c(c2C#N)CCCCC3)CC1 | 97% | 96.5% (inactive) | 97% (inactive) | 75.9% (inactive) | 84.2% (inactive) | 6.14% (inactive) | 78.1% | 84.2% | 0.67% (inactive) | -9.52% (inactive) |
| CC(=O)CCc1c(C)[nH]c2ccccc2c1=O | 88.5% | 118% (inactive) | 88.5% (inactive) | 99.1% (inactive) | 93.2% (inactive) | 0.225% (inactive) | 93% | 93.2% | 5.84% (inactive) | 13.1% (inactive) |
| O=C(c1ccc2c(c1)OCCO2)C1CCN(C(=O)c2ccc(F)cc2)CC1 | 102% | 111% (inactive) | 102% (inactive) | 93.7% (inactive) | 83.8% (inactive) | -16.2% (inactive) | 99.9% | 83.8% | -6.35% (inactive) | -3.11% (inactive) |
| CCCCC(c1nnnn1C1CCCC1)N1CCN(C2CCCCC2)CC1 (stereo not given) | 81.5% | 74% (inactive) | 81.5% (inactive) | 106% (inactive) | 92.7% (inactive) | 20.4% (inactive) | 72.2% | 92.7% | -6.62% (inactive) | 1.83% (inactive) |
| O=C(CN(c1ccc(F)cc1)S(=O)(=O)c1ccc2c(c1)OCCO2)Nc1ccc2c(c1)OCO2 | 83% | 89.5% (inactive) | 83% (inactive) | 91.3% (inactive) | 99.8% (inactive) | 4.63% (inactive) | 95.2% | 99.8% | 0.8% (inactive) | 4.03% (inactive) |
| O=C(COc1ccc(S(=O)(=O)NC2CCCCC2)cc1Cl)NCC1CCCO1 (stereo not given) | 88.5% | 98% (inactive) | 88.5% (inactive) | 98.6% (inactive) | 89.4% (inactive) | 0.36% (inactive) | 89% | 89.4% | -5.07% (inactive) | -7.78% (inactive) |
| Cc1ccc(C)c(N2CCN(C(=O)CCCn3c(=S)[nH]c4cc5c(cc4c3=O)OCO5)CC2)c1 | 73.5% | 88.5% (inactive) | 73.5% (inactive) | 62.5% (inactive) | 94% (inactive) | 4.74% (inactive) | 89.2% | 94% | -3.38% (inactive) | -0.33% (inactive) |
| O=C(C1CCCN(S(=O)(=O)c2cnc[nH]2)C1)N1CC(=O)N(CCc2ccccc2)C(=O)C1 (stereo not given) | 93.5% | 92% (inactive) | 93.5% (inactive) | 105% (inactive) | 95% (inactive) | -4.7% (inactive) | 99.7% | 95% | -0.8% (inactive) | 21.6% (inactive) |
| COc1ccc(C2(C(=O)N3CCCC3)CCOCC2)cc1OC | 88.5% | 126% (inactive) | 88.5% (inactive) | 82.2% (inactive) | 97.2% (inactive) | 9.43% (inactive) | 87.8% | 97.2% | 3.21% (inactive) | -11% (inactive) |
| C=CCSc1nc(N)c(C(=O)Nc2ccccc2C)cc1C(N)=O | 93% | 121% (inactive) | 93% (inactive) | 99.9% (inactive) | 87.4% (inactive) | -2.21% (inactive) | 89.6% | 87.4% | 4.42% (inactive) | 4.67% (inactive) |

| SMILES | viability [1] | Her2 level [2] | viability [3] | viability [4] | viability [5] | differential viability (reversal) ([6]; H69AR cells + 2 uM doxorubicin) | viability [6, 9] | viability [6, 10] | inhibition [7] | inhibition [8] |
| --- | --- | --- | --- | --- | --- | --- | --- | --- | --- | --- |
| O=C(c1ccc(Cl)cc1)N1CCCCC(Sc2nnc(-c3ccc4c(c3)OCO4)o2)C1=O (stereo not given) | 118% | 76% (inactive) | 118% (inactive) | 62% (inactive) | 88.5% (inactive) | -3.4% (inactive) | 91.9% | 88.5% | -6.49% (inactive) | 5.56% (inactive) |
| Cc1nc2c(-c3ccccc3)c(C)nn2c(C)c1CCC(=O)O | 97.5% | 100% (inactive) | 97.5% (inactive) | 85.5% (inactive) | 86.2% (inactive) | -0.87% (inactive) | 87% | 86.2% | -4% (inactive) | 5.57% (inactive) |
| C=CCn1c(Cc2cccs2)nnc1SCC(=O)Nc1ccc(OC)c(OC)c1 | 108% | 109% (inactive) | 108% (inactive) | 89.6% (inactive) | 85.3% (inactive) | -5.02% (inactive) | 90.3% | 85.3% | -5.06% (inactive) | 0% (inactive) |
| CCOc1ccc(NCc2nnc(SCC(=O)Nc3cc(C)on3)n2-c2ccccc2OC)cc1 | 106% | 79% (inactive) | 106% (inactive) | 41.7% (inactive) | 13.1% (active) | -19% (inactive) | 32.1% | 13.1% | -4.8% (inactive) | 2.86% (inactive) |
| CCOc1cc(C(=O)Nc2ccon2)cc(OCC)c1OCC | 100% | 110% (inactive) | 100% (inactive) | 96.8% (inactive) | 99.4% (inactive) | 2.21% (inactive) | 97.2% | 99.4% | -3.03% (inactive) | -1.17% (inactive) |
| Cc1cccc2sc(NC(=O)CN(C)S(=O)(=O)c3cccs3)nc12 | 76.5% | 125% (inactive) | 76.5% (inactive) | 48.8% (inactive) | 92% (inactive) | -0.425% (inactive) | 92.5% | 92% | 0.39% (inactive) | -6.33% (inactive) |
| CCn1c(SCC(=O)Nc2nnc(C)s2)nnc1-c1ccncc1 | 112% | 76% (inactive) | 112% (inactive) | 107% (inactive) | 95.5% (inactive) | 4.15% (inactive) | 91.4% | 95.5% | -7.43% (inactive) | 6.17% (inactive) |
| CCOc1cc(CN2CCN(C(=O)c3ccco3)CC2)ccc1OC | 79.5% | 102% (inactive) | 79.5% (inactive) | 88.7% (inactive) | 89.5% (inactive) | 1.51% (inactive) | 87.9% | 89.5% | -2.69% (inactive) | 0.83% (inactive) |
| O=C(c1ccc(-c2cccc(C(F)(F)F)c2)o1)N1CCOCC1 | 95.5% | 118% (inactive) | 95.5% (inactive) | 72.8% (inactive) | 92.7% (inactive) | 16.1% (inactive) | 76.6% | 92.7% | -4.8% (inactive) | -2.58% (inactive) |
| O=C(OC1CCOC1=O)c1ccc2ccccc2n1 (stereo not given) | 98.5% | 85% (inactive) | 98.5% (inactive) | 101% (inactive) | 102% (inactive) | 9.04% (inactive) | 93.4% | 102% | -6.93% (inactive) | 1.75% (inactive) |
| CCOc1cc(C2C(C#N)=C(N)OC(C)=C2C(C)=O)cc(Br)c1O (stereo not given) | 114% | 91% (inactive) | 114% (inactive) | 120% (inactive) | 90.3% (inactive) | 6.05% (inactive) | 84.2% | 90.3% | -5.95% (inactive) | -6.83% (inactive) |
| CCCOc1ccc(-c2nnn(CC(=O)Nc3cccc(C(=O)OC)c3)n2)cc1 | 100% | 98% (inactive) | 100% (inactive) | 64.3% (inactive) | 48% (active) | -5.98% (inactive) | 54% | 48% | 1.87% (inactive) | 21.1% (inactive) |
| O=C(COC(=O)c1ccccc1O)Nc1ccc(OC(F)F)cc1 | 78% | 123% (inactive) | 78% (inactive) | 93.7% (inactive) | 93.2% (inactive) | 2.67% (inactive) | 90.5% | 93.2% | 5.14% (inactive) | 32.4% (active) |
| COc1ccc(CC(=O)OCC(=O)NC(=O)NC2CCCCC2)cc1 | 96.5% | 94% (inactive) | 96.5% (inactive) | 100% (inactive) | 92.4% (inactive) | -0.595% (inactive) | 93% | 92.4% | -5.13% (inactive) | -0.73% (inactive) |
| CCN(CC)C(=O)CSc1nc2ccc(NC(=O)CSc3nccn3C)cc2s1 | 88.5% | 93.5% (inactive) | 88.5% (inactive) | 68.2% (inactive) | 91% (inactive) | 6.22% (inactive) | 84.8% | 91% | -4.47% (inactive) | -1.45% (inactive) |
